One experiment has as its system KB. The experiment can be described thus: Cytotoxicity against human KB cells after 45 hrs by resazurin microplate assay. In kind it is functional, cell-based. Background: The colour change of resazurin is a common sign of viable cells or microbes.
For the next experiment, the system named is NCI-H187. The experiment can be described thus: Cytotoxicity against human NCI-H187 cells after 45 hrs by resazurin microplate assay. Type of experiment: functional, cell-based. Conditions: NCI-H187, 45 h.
The test system of another experiment is Plasmodium falciparum. The experiment can be described thus: Antimalarial activity against Plasmodium falciparum K1 after 24 hrs by [G-3H]hypoxanthine uptake assay. Type of experiment: functional, organism-based. The note with it: K1, 24 h. In short, it runs like this:
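Multidrug-resistant K1 strain, microculture radioisotope technique. Samples dissolved in DMSO as a 10 mg/mL stock, then diluted with water before testing. IC50 reported.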

Experiment [1] relates to Mycobacterium tuberculosis. The experiment can be described thus: Antituberculosis activity against Mycobacterium tuberculosis. Type of experiment: functional, organism-based.
Another experiment deals with MCF7. The experiment can be described thus: Cytotoxicity against human MCF7 cells after 45 hrs by resazurin microplate assay. In kind it is functional, cell-based. Conditions: MCF7, 45 h.
The test system of the next experiment is Vero. As to the kind of experiment: Cytotoxicity against african green monkey Vero cells by green fluorescent protein microplate assay. In kind it is cell-based. Conditions: Chlorocebus sabaeus.

As usually defined, the IC50 is the concentration that gives 50% inhibition.

Structures are written as SMILES. Where a name gives a salt, the structure may show the parent alone. Activity calls are given as the source filed them. The calls are words filed in the database; no cut-off is given here. A value given as a limit tells only on which side of the number the result lay.

With `CC1Cc2cc3c(-c4c(O)cc(O)c5c(O)c6c(cc45)CC(C)OC6=O)c(O)cc(O)c3c(O)c2C(=O)O1` (centres undefined) [ASCHERNAPHTHOPYRONE A], the IC50 with KB was 17 µM; in the experiment with NCI-H187, 4.5 µM; with Plasmodium falciparum, 7.3 µM; with MCF7 it was 87 µM; in the experiment on Vero, more than 96 µM. The outcome in experiment [1] was inactive.
With `CC1Cc2cc3cc(O)c(-c4c(O)cc5cc6c(c(O)c5c4O)C(=O)OC(C)C6)c(O)c3c(O)c2C(=O)O1` (centres undefined) [ASCHERNAPHTHOPYRONE B], the concentration for half-maximal inhibition (IC50) in the experiment on KB is more than 96 µM; with NCI-H187 it was 95 µM; in the experiment on Plasmodium falciparum, more than 19 µM; in the experiment with MCF7 it was 79 µM; in the experiment on Vero, 52 µM. Moreover, the result in experiment [1] was inactive.
Take `CC(C)C1=C2CC[C@]3(C)[C@H]([C@H](O)C[C@@H]4[C@@]5(C)CCCC(C)(C)[C@@H]5CC[C@]43C)[C@@]2(C)CC1`: the IC50 was more than 118 µM in the experiment with KB; more than 118 µM with NCI-H187; more than 23 µM with Plasmodium falciparum; more than 118 µM in the experiment on MCF7; more than 118 µM in the experiment with Vero. The outcome in experiment [1] was inactive.
`COc1cccc2c1C(=O)c1c(O)c3c(c(O)c1C2=O)C[C@@](O)(C(=O)CO)C[C@@H]3O[C@H]1C[C@H](N)[C@H](O)[C@H](C)O1` [DOXORUBICIN HYDROCHLORIDE]: it took 0.086 µM to reach half-maximal inhibition in the experiment with NCI-H187 (IC50).
For `Cc1c2ccncc2c(C)c2c1[nH]c1ccccc12` [ELLIPTECINE], the IC50 turned out to be 1.5 µM in the experiment with NCI-H187 and 3.8 µM with Vero.
For the compound `CC(C)C1=C2CC[C@]3(C)[C@H]([C@H](O)C[C@@H]4[C@@]5(C)CCCC(C)(C)[C@@H]5[C@@H](O)C[C@]43C)[C@@]2(C)CC1`, the IC50 with KB is more than 113 µM; with NCI-H187 it was more than 113 µM; in the experiment on Plasmodium falciparum it was 15 µM; with MCF7 it was more than 113 µM; in the experiment on Vero, more than 113 µM. The outcome in experiment [1] was inactive.
With `C[C@H]1[C@@H](O)O[C@@H]2O[C@@]3(C)CC[C@H]4[C@H](C)CC[C@@H]1[C@@]24OO3` [ARTENIMOL], half-maximal inhibition in the experiment on Plasmodium falciparum (IC50) was put at 0.0046 µM.
Consider `CC(C)C1=C2CC[C@]3(C)[C@H](CC[C@@H]4[C@@]5(C)CCCC(C)(C)[C@@H]5[C@@H](O)C[C@]43C)[C@@]2(C)CC1` [ZEORININ], for which the IC50 with KB was more than 118 µM; in the experiment on NCI-H187 it was more than 118 µM; with Plasmodium falciparum, more than 23 µM; in the experiment with MCF7, more than 118 µM; in the experiment with Vero, more than 118 µM. In addition, the result in experiment [1] was inactive.

The record behind these values is ChEMBL document CHEMBL1157110, “Hopane-type triterpenes and binaphthopyrones from the scale insect pathogenic fungus Aschersonia paraphysata BCC 11964” (J Nat Prod, 2010).
